“And” between values parts separate entries of the source, which are not always exact repeats. Identical values can stand only once.
Tested on: Fibroblast
Assay: Multiplex assay against human fibroblast
Format: toxicity, cell-based
Outline: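 Imaging took place on a CQ1 microscope at 37°C and 5% CO2 once compound had been added to live cells stained at seeding with Hoechst33342, BioTracker Green Microtubule Cytoskeleton Dye, MitoTracker Red and Annexin V Alexa Fluor 680. CellPathfinder machine-learning gating classed cells as Hoechst high-intensity objects or normal cells, classed normal cells as having healthy, pyknosed or fragmented nuclei, and classed pyknosed cells as mitotic or apoptotic. Tubulin, mitochondrial-mass and membrane-permeability phenotypes are per cents of the healthy-nucleus cells.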

[1] = 12 h, 1 µM, compound concentration 1 uM, replicate 1
[2] = 12 h, 1 µM, compound concentration 1 uM, replicate 2
[3] = 12 h, 10 µM, compound concentration 10 uM, replicate 1
[4] = 12 h, 10 µM, compound concentration 10 uM, replicate 2
[5] = 24 h, 1 µM, compound concentration 1 uM, replicate 1
[6] = 24 h, 1 µM, compound concentration 1 uM, replicate 2
[7] = 24 h, 10 µM, compound concentration 10 uM, replicate 1
[8] = 24 h, 10 µM, compound concentration 10 uM, replicate 2
[9] = 48 h, 10 µM, compound concentration 10 uM, replicate 1
[10] = 48 h, 10 µM, compound concentration 10 uM, replicate 2

c1ccc(-c2oc3ncnc(NC[C@@H]4CCCO4)c3c2-c2ccccc2)cc1
Population Apoptotic (%) [1]: 77% and 68%
Population Fragmented Nuclei (%) [1]: 30% and 24%
Population Healthy Nuclei (%) [1]: 49% and 53%
Population Hoechst High Intensity Objects (%) [1]: 11% and 13%
Population Membrane Permeable-Phenotype (%) [1]: 22% and 42%
Population Mitochondria Different-Phenotype (%) [1]: 7% and 16%
Population Mitotic Cells (%) [1]: 22% and 31%
Population Normal (%) [1]: 88% and 86%
Population Pyknosed Nuclei (%) [1]: 20% and 21%
Total Cell Count [1]: 123 and 267
Population Apoptotic (%) [2]: 50% and 25%
Population Fragmented Nuclei (%) [2]: 35% and 48%
Population Healthy Nuclei (%) [2]: 40% and 37%
Population Hoechst High Intensity Objects (%) [2]: 35% and 44%
Population Membrane Permeable-Phenotype (%) [2]: 29% and 27%
Population Mitochondria Different-Phenotype (%) [2]: 11% and 18%
Population Mitotic Cells (%) [2]: 50% and 75%
Population Normal (%) [2]: 64% and 55%
Population Pyknosed Nuclei (%) [2]: 23% and 13%
Population Tubulin-Different-Phenotype (%) [2]: 47% and 100%
Total Cell Count [2]: 65 and 52
Population Apoptotic (%) [3]: 53%
Population Fragmented Nuclei (%) [3]: 20%
Population Healthy Nuclei (%) [3]: 41%
Population Hoechst High Intensity Objects (%) [3]: 20%
Population Membrane Permeable-Phenotype (%) [3]: 21%
Population Mitochondria Different-Phenotype (%) [3]: 42%
Population Mitotic Cells (%) [3]: 46%
Population Normal (%) [3]: 79%
Population Pyknosed Nuclei (%) [3]: 37%
Population Tubulin-Different-Phenotype (%) [3]: 84%
Total Cell Count [3]: 99
Population Apoptotic (%) [4]: 87%
Population Fragmented Nuclei (%) [4]: 14%
Population Healthy Nuclei (%) [4]: 71%
Population Hoechst High Intensity Objects (%) [4]: 6%
Population Membrane Permeable-Phenotype (%) [4]: 34%
Population Mitochondria Different-Phenotype (%) [4]: 56%
Population Mitotic Cells (%) [4]: 12%
Population Normal (%) [4]: 93%
Population Pyknosed Nuclei (%) [4]: 14%
Population Tubulin-Different-Phenotype (%) [4]: 95%
Total Cell Count [4]: 61
Population Apoptotic (%) [5]: 65% and 78%
Population Fragmented Nuclei (%) [5]: 19% and 29%
Population Healthy Nuclei (%) [5]: 59% and 57%
Population Hoechst High Intensity Objects (%) [5]: 18% and 12%
Population Membrane Permeable-Phenotype (%) [5]: 17% and 16%
Population Mitotic Cells (%) [5]: 34% and 21%
Population Normal (%) [5]: 81% and 87%
Population Pyknosed Nuclei (%) [5]: 21% and 13%
Total Cell Count [5]: 254 and 121
Population Apoptotic (%) [6]: 70% and 83%
Population Fragmented Nuclei (%) [6]: 43% and 66%
Population Healthy Nuclei (%) [6]: 34% and 17%
Population Hoechst High Intensity Objects (%) [6]: 33% and 36%
Population Membrane Permeable-Phenotype (%) [6]: 13% and 28%
Population Mitotic Cells (%) [6]: 30% and 16%
Population Normal (%) [6]: 66% and 63%
Population Pyknosed Nuclei (%) [6]: 22% and 15%
Population Tubulin-Different-Phenotype (%) [6]: 66% and 100%
Total Cell Count [6]: 66 and 61
Population Apoptotic (%) [7]: 76%
Population Fragmented Nuclei (%) [7]: 43%
Population Healthy Nuclei (%) [7]: 39%
Population Hoechst High Intensity Objects (%) [7]: 25%
Population Membrane Permeable-Phenotype (%) [7]: 13%
Population Mitochondria Different-Phenotype (%) [7]: 51%
Population Mitotic Cells (%) [7]: 23%
Population Normal (%) [7]: 74%
Population Pyknosed Nuclei (%) [7]: 17%
Population Tubulin-Different-Phenotype (%) [7]: 82%
Total Cell Count [7]: 99
Population Apoptotic (%) [8]: 100%
Population Fragmented Nuclei (%) [8]: 14%
Population Healthy Nuclei (%) [8]: 68%
Population Hoechst High Intensity Objects (%) [8]: 10%
Population Membrane Permeable-Phenotype (%) [8]: 21%
Population Mitochondria Different-Phenotype (%) [8]: 56%
Population Mitotic Cells (%) [8]: 0%
Population Normal (%) [8]: 90%
Population Pyknosed Nuclei (%) [8]: 16%
Population Tubulin-Different-Phenotype (%) [8]: 81%
Total Cell Count [8]: 60
Population Apoptotic (%) [9]: 60%
Population Fragmented Nuclei (%) [9]: 36%
Population Healthy Nuclei (%) [9]: 51%
Population Hoechst High Intensity Objects (%) [9]: 14%
Population Membrane Permeable-Phenotype (%) [9]: 13%
Population Mitochondria Different-Phenotype (%) [9]: 55%
Population Mitotic Cells (%) [9]: 40%
Population Normal (%) [9]: 85%
Population Pyknosed Nuclei (%) [9]: 11%
Population Tubulin-Different-Phenotype (%) [9]: 95%
Total Cell Count [9]: 98
Population Apoptotic (%) [10]: 0%
Population Fragmented Nuclei (%) [10]: 40%
Population Healthy Nuclei (%) [10]: 59%
Population Hoechst High Intensity Objects (%) [10]: 10%
Population Membrane Permeable-Phenotype (%) [10]: 16%
Population Mitochondria Different-Phenotype (%) [10]: 42%
Population Mitotic Cells (%) [10]: 0%
Population Normal (%) [10]: 89%
Population Pyknosed Nuclei (%) [10]: 0%
Population Tubulin-Different-Phenotype (%) [10]: 96%
Total Cell Count [10]: 105

Reference: ChEMBL document CHEMBL4689842, “EUbOPEN Chemogenomics Library wave 1” (2021)
